Measurements from ChEMBL document CHEMBL1131493, “Inhibitors of farnesyl protein transferase. 4-Amido, 4-carbamoyl, and 4-carboxamido derivatives of 1-(8-chloro-6,11-dihydro-5H-benzo[5,6]- cyclohepta[1,2-b]pyridin-11-yl)piperazine and 1-(3-bromo-8-chloro-6,11- dihydro-5H-benzo[5,6]cyclohepta[1,2-b]pyridin-11-yl)piperazine” (J Med Chem, 1998).

Assays:
[1] = In vivo antitumor efficacy in nude mice 0-24 hr after intravenous dose of 25 mg/kg expressed as Area under the curve; type: ADME, organism-based; set-up: time < 24 hr, dose 25 mg/kg, route intravenous; conditions: mouse
Method in brief: (§1)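 Serum pharmacokinetics in nude mice or cynomolgus monkeys after oral (po) or iv dosing. Compounds were given as hydrochloride salts in 20% HPβCD unless otherwise noted. Other formulations were the hydrochloride salt in saline, the micronized free base in 20% HPβCD or corn oil (po) with saline for iv, or the hydrochloride salt in 0.4% methyl cellulose (po).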

[2] = In vivo antitumor efficacy in nude mice 0-24 hr after peroral dose of 25 mg/kg expressed as Area under the curve; type: ADME, organism-based; set-up: time < 24 hr, dose 25 mg/kg, route oral; conditions: nude, mouse, po; method in brief: as §1
[3] = In vivo antitumor efficacy in cynomolgus monkeys by injecting a dose of 10 mg/kg, as HCl salt in saline solution, perorally and the total drug exposure was determined (0-8 hr); type: ADME, organism-based, Macaca fascicularis; set-up: time < 8 hr, dose 10 mg/kg, route oral; conditions: cynomolgus monkey, po; method in brief: as §1
[4] = Oral bioavailability in mouse (nude) (dose of 25 mg/kg); type: ADME, organism-based; conditions: in vivo; method in brief: as §1
[5] = In vivo antitumor efficacy expressed as maximum plasma concentration 0.4 hr after a peroral dose of 25 mg/kg in cynomolgus monkeys; type: ADME, organism-based, Macaca fascicularis; set-up: dose 25 mg/kg, route oral; conditions: cynomolgus monkey, po; method in brief: as §1
[6] = (§2) Maximal plasma concentration in nude mice after 25 mg/kg oral dose; type: ADME, organism-based; set-up: dose 25 mg/kg, route oral; conditions: mouse; method in brief: as §1
Cynomolgus monkey [7] = assay: In vivo antitumor efficacy after peroral dose of 10 mg/kg in cynomolgus monkeys expressed as duration for which compound was present above IC50; type: ADME, organism-based, Macaca fascicularis; set-up: dose 10 mg/kg, route oral; conditions: po; method in brief: as §1
Mus musculus [8] = assay: In vivo antitumor efficacy after peroral dose of 25 mg/kg in mice expressed as duration for which compound was present above IC50; type: ADME, organism-based; set-up: dose 25 mg/kg, route oral; conditions: po; method in brief: as §1
[9] = In vivo antitumor efficacy in nude mice by injecting a dose of 25 mg/kg iv and serum half-life was determined; type: ADME, organism-based; set-up: dose 25 mg/kg, route intravenous; conditions: mouse; method in brief: as §1
[10] = biological target: geranylgeranyltransferase type-I (Rattus norvegicus, UniProt P53610+Q04631); assay: Inhibition of rat Geranylgeranyl transferase (GGPT); type: protein-complex assay
[11] = In vivo antitumor efficacy peroral dose of 25 mg/kg expressed as duration for which compound was present above IC50; type: ADME, organism-based; set-up: dose 25 mg/kg, route oral; conditions: po; method in brief: as §1
[12] = In vivo antitumor efficacy in nude mice after peroral dose of 25 mg/kg expressed as Area under the curve; type: ADME, organism-based; set-up: dose 25 mg/kg, route oral; conditions: mouse, po; method in brief: as §1
[13] = biological target: T1, Protein farnesyltransferase (Homo sapiens, UniProt P49354+P49356); assay: Inhibition of Farnesyltransferase from Ras-CVLS or Ras-CVLL in Cos-7 monkey kidney cells; type: cell-based, Chlorocebus aethiops
[14] = biological target: T1, Protein farnesyltransferase; assay: In vitro inhibition of farnesyltransferase farnesylation of the H-ras oncogene; type: protein-complex assay
[15] = In vivo antitumor efficacy in nude mice by injecting a dose of 25 mg/kg, as HCl salt in saline solution, iv and the total drug exposure was determined.; type: ADME, organism-based; set-up: dose 25 mg/kg, route intravenous; conditions: mouse
Mus musculus [16] = assay: In vivo antitumor efficacy in nude mice by injecting a dose of 25 mg/kg, as HCl salt in saline solution, perorally and the total drug exposure was determined; type: ADME, organism-based; set-up: dose 25 mg/kg, route oral; conditions: po
[17] = In vivo antitumor efficacy in cynomolgus monkeys by injecting a dose of 25 mg/kg, as HCl salt in saline solution, perorally and the total drug exposure was determined (0-8 hr); type: ADME, organism-based, Macaca fascicularis; set-up: time < 8 hr, dose 25 mg/kg, route oral; conditions: cynomolgus monkey, po
Method in brief: (§3)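 Cynomolgus monkeys; hydrochloride salt in saline iv, or compound given po (as hydrochloride, as micronized free base in corn oil, or as hydrochloride in 0.4% methyl cellulose, depending on compound).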

[18] = Oral bioavailability in mouse (nude) (dose 25 mg/kg i.v.); type: ADME, organism-based; conditions: in vivo
[19] = In vivo antitumor efficacy in nude mice by injecting a dose of 25 mg/kg, as HCl salt in solution, iv and the total drug exposure was determined. (0-24hr); type: ADME, organism-based; set-up: time < 24 hr, dose 25 mg/kg, route intravenous; conditions: mouse
Mus musculus [20] = assay: In vivo antitumor efficacy in nude mice by injecting a dose of 25 mg/kg, as HCl salt in solution, perorally and the total drug exposure was determined (0-24hr); type: ADME, organism-based; set-up: time < 24 hr, dose 25 mg/kg, route oral; conditions: po
[21] = as §2; type: ADME, organism-based; set-up: dose 25 mg/kg, route oral; conditions: mouse; remark: listed apart in the source
[22] = as §2; type: ADME, organism-based; set-up: dose 25 mg/kg, route oral; conditions: mouse; remark: listed apart in the source
[23] = In vivo antitumor efficacy in cynomolgus monkeys by injecting a dose of 25 mg/kg, as HCl salt in saline solution, perorally and the maximum drug concentration was determined; type: ADME, organism-based, Macaca fascicularis; set-up: dose 25 mg/kg, route oral; conditions: cynomolgus monkey, po; method in brief: as §1
Cynomolgus monkey [24] = assay: In vivo antitumor efficacy in cynomolgus monkeys by injecting a dose of 10 mg/kg, as HCl salt in saline solution, perorally and the duration of action was reported; type: ADME, organism-based, Macaca fascicularis; set-up: dose 10 mg/kg, route oral; conditions: po; method in brief: as §3
[25] = In vivo antitumor efficacy in nude mice by injecting a dose of 25 mg/kg, as HCl salt in solution, iv and the serum half-life was determined; type: ADME, organism-based; set-up: dose 25 mg/kg, route intravenous; conditions: mouse
[26] = In vivo antitumor efficacy in nude mice by injecting a dose of 25 mg/kg, as HCl salt in saline solution, iv and the serum half-life was determined; type: ADME, organism-based; set-up: dose 25 mg/kg, route intravenous; conditions: mouse
[27] = In vivo antitumor efficacy expressed as plasma area under the curve 0.4 hr after a peroral dose of 25 mg/kg in nude mice; type: ADME, organism-based; set-up: time < 0.4 hr, dose 25 mg/kg, route oral; conditions: mouse, po; method in brief: as §1
[28] = In vivo antitumor efficacy expressed as plasma area under the curve 0.4 hr after iv dose of 25 mg/kg in nude mice; type: ADME, organism-based; set-up: time < 0.4 hr, dose 25 mg/kg, route intravenous; method in brief: as §1

SMILES | AUC at 24 h [1] [ng·h/mL] | AUC at 24 h [2] [ng·h/mL] | bioavailability [4] [%] | Cmax [6] [nM] | half-life [9] [h] | IC50 [10] [µM] | Time above IC50 [11] [h] | other results
O=C(Cc1cc[n+]([O-])cc1)N1CCN([C@@H]2c3ccc(Cl)cc3CCc3cc(Br)cnc32)CC1 | 27100 | 31900 | 100 | 25000 | 1.18 | > 38 |  | AUC at 8 h [3]: 9100 ng·h/mL; Cmax [5]: 1800 nM; Time above IC50 (Cynomolgus monkey [7]): 12 h; Time above IC50 (Mus musculus [8]): 7 h
O=C(Cc1ccc[n+]([O-])c1)N1CCN(C2c3ccc(Cl)cc3CCc3cc(Br)cnc32)CC1 (stereo unspecified) | 24000 | 34800 | 100 | 45400 | 1 |  | 6 | 
O=C(Cc1ccncc1)N1CCN(C2c3ccc(Cl)cc3CCc3cc(Br)cnc32)CC1 (stereo unspecified) |  | 1100 | 20.8 | 900 | 0.74 | > 39 | 6 | AUC [12]: 1100 ng·h/mL; IC50 [13]: 0.38 µM; IC50 [14]: 0.012 µM
CN1CCC(CC(=O)N2CCN(C3c4ccc(Cl)cc4CCc4cc(Br)cnc43)CC2)CC1 (stereo unspecified) |  |  | 45 |  |  | > 38 |  | AUC [15]: 32900 ng·h/mL; AUC (Mus musculus [16]): 39 uh ml-1; AUC at 8 h [17]: 37200 ng·h/mL; bioavailability [18]: 100%; AUC at 24 h [19]: 40600 ng·h/mL; AUC (Mus musculus [20]): 18.4 uh ml-1; Cmax [21]: 30000 nM; Cmax [22]: 4000 nM; Cmax [23]: 1500 nM; Time above IC50 (Cynomolgus monkey [24]): 72 h; half-life [25]: 8.3 h; half-life [26]: 8.5 h
O=C(Cc1ccncc1)N1CCN(C2c3ccc(Cl)cc3CCc3cccnc32)CC1 (stereo unspecified) |  |  | 13 | 900 | 0.2 | > 46 | 1 | AUC at 0.4 h [27]: 240 ng·h/mL; AUC at 0.4 h [28]: 1800 ng·h/mL
